The values below come from ChEMBL document CHEMBL1141177, “The novel L- and D-amino acid derivatives of hydroxyurea and hydantoins: synthesis, X-ray crystal structure study, and cytostatic and antiviral activity evaluations” (J Med Chem, 2005).

Converted amounts (≈) assume the structure as drawn. A value given as a limit tells only on which side of the number the result lay.

The nature of test [1]: Effective concentration required to reduce plaque formation by Davis strain of CMV virus in Human embryonic lung cells. Format: functional, cell-based. The method in brief:
(§1)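 Plaque reduction assay in human embryonic lung (HEL) cell cultures, virus input 100 plaque forming units. Viruses: CMV strains AD-169 and Davis, VZV TK+ strain OKA and TK− strain 07/1. EC50 is the concentration that reduces virus plaque formation by 50%.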

The subject of test [2] is L1210. Briefly: Inhibition of murine leukemia cells (L1210) growth. It is filed as functional, cell-based. The conditions noted are these: Mus musculus.
Test [3] is described as follows: Effective concentration required to reduce plaque formation by AD-169 strain of CMV virus in Human embryonic lung cells. It is filed as functional, cell-based. The procedure, abridged:
as §1

Test [4] relates to SW-620. Briefly: Inhibition of colon carcinoma cell line (SW 620) growth. The note with it: Homo sapiens. It is filed as functional, cell-based. The method in brief: (§2)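 Monolayers in DMEM with 10% FBS, 2 mM L-glutamine, penicillin/streptomycin, 37 °C, 5% CO2. Cells seeded on day 0, then compounds added in 5- and 10-fold dilutions (10^-8–10^-4 M) for 72 h. MTT read-out at 570 nm. Percent growth calculated relative to time-zero and untreated OD. Quadruplicates in three experiments; IC50 by linear interpolation, highest concentration reported as ">" when not reached.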

Test [5] concerns HeLa. The experiment in a line: Inhibition of cervical carcinoma cell line (HeLa) growth. It is filed as functional, cell-based. The conditions noted are these: Homo sapiens. The method in brief: as §2
Test [6] relates to HEL. The experiment in a line: Cytotoxic concentration to reduce the 50% cell growth of human embryonic lung cells. Format: functional.
Test [7] concerns WI-38. Briefly: Inhibition of normal human fibroblast cell line (WI 38) growth. Format: functional, cell-based. The method in brief: as §2
The subject of test [8] is MOLT-4. Briefly: Inhibition of human T-lymphocyte cell line (Molt4/C8) growth. Format: functional, cell-based.
Test [9] concerns MCF7. The experiment in a line: Inhibition of breast carcinoma cell line (MCF-7) growth. The note with it: Homo sapiens. Format: functional, cell-based. The procedure, abridged: as §2
The test system of test [10] is MIA PaCa-2. The experiment in a line: Inhibition of pancreatic carcinoma cell line (MiaPaCa-2) growth. Format: functional, cell-based. The note with it: Homo sapiens. The procedure, abridged:
as §2

The subject of test [11] is Human alphaherpesvirus 3. Briefly: Reduction of plaque formation by VZV07/1 strain of thymidine kinase(TK-) deficient VZ virus in human embryonic lung cells. Format: functional, organism-based. The note with it: Human alphaherpesvirus 3, lung.
The subject of test [12] is Human alphaherpesvirus 3. Briefly: Effective concentration of compound required to reduce plaque formation by OKA strain of thymidine kinase positive VZ virus TK+ in human embryonic lung cells. Format: functional, organism-based. The conditions noted are these: Human alphaherpesvirus 3, lung.
Test [13] relates to HEp-2. Briefly: Inhibition of laryngeal carcinoma cell line (Hep-2) growth. It is filed as functional, cell-based. The conditions noted are these: Homo sapiens. The procedure, abridged:
as §2

Test [14] has as its system HEL. Briefly: Minimum cytotoxic concentration of compound that causes alteration of cell morphology in human embryonic lung cells. Format: functional. The method in brief: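 Human embryonic lung (HEL) cells were examined microscopically. MCC is the minimum concentration that causes a detectable alteration of cell morphology.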
Test [15] deals with Cytomegalovirus. The experiment in a line: Effective concentration to reduce plaque formation of Cytomegalovirus AD-169 strain in human embryonic lung cell cultures. It is filed as functional, organism-based. The note with it: Human betaherpesvirus 5, lung. The method in brief:
as §1

Test [16] concerns Cytomegalovirus. The experiment in a line: Effective concentration of the compound to reduce plaque-formation of Cytomegalovirus davis strain in human embryonic lungcell cultures. It is filed as functional, organism-based. The conditions noted are these: Human betaherpesvirus 5. The procedure, abridged:
as §1

Setting [17] is: Homo sapiens, HEL, read-out: CC50.

Turning to `CC(C)C1NC(=O)N(C2CCCCC2)C1=O` (stereo not given), the EC50 (commonly the concentration at which the effect is half-maximal) came to 41 µg/mL (≈ 183 µM) in test [1], 45 µg/mL (≈ 201 µM) in [3], 29 µg/mL (≈ 129 µM) in test [11] and 45 µg/mL (≈ 201 µM) in test [12]. Further, the half-maximal inhibitory concentration (IC50) (usually the point on the concentration scale where inhibition reaches its midpoint) is over 200 µM in test [2]; over 100 µM in test [4]; over 100 µM in test [5]; over 100 µM in test [7]; over 200 µM in test [8]; over 100 µM in test [9]. Further, the values for the IC50 in test [10] and in test [13] were over 100 µM and 100 µM, respectively. Also, the CC50 (in general, the concentration at which the toxic effect on the cells reaches its halfway point) in test [6] (setting [17]) is over 50 µg/mL. The same compound registered an MCC in [14] of at least 100 µg/mL.

For the compound `O=C(NC1CCCCC1)C(NC(=O)n1nnc2ccccc21)c1ccccc1` (stereo not given), the EC50 in [1] was over 16 µg/mL; in test [3] it was over 3.2 µg/mL; in test [11], over 3.2 µg/mL; in [12] it was over 0.64 µg/mL. The IC50 in test [2] was 95 µM; in test [4] it was over 100 µM; in [5], 67 µM; in [7] it was over 100 µM; in test [8], 92 µM; in [9], 57.6 µM. Also, the IC50 was at least 100 µM in [10] and 69.7 µM in test [13]. The CC50 in test [6] (setting [17]) was found to be 15 µg/mL (≈ 39.7 µM). Moreover, the MCC in [14] was at least 16 µg/mL.

In the case of `O=C1NC(c2ccccc2)C(=O)N1Cc1ccccc1` (stereo not given), the EC50 is 4 µg/mL (≈ 15 µM) in test [1], 7.6 µg/mL (≈ 28.5 µM) in [3], 11 µg/mL (≈ 41.3 µM) in [11] and 15 µg/mL (≈ 56.3 µM) in test [12]. For the same compound, the IC50 in test [2] is over 200 µM; in test [4] it was 96.8 µM; in test [5] it was over 100 µM; in test [7], 78.9 µM; in test [8] it was over 200 µM; in test [9], 3.3 µM. Moreover, the IC50 came out at 68.9 µM in [10] and 82.9 µM in test [13]. In test [6] (setting [17]), the CC50 was found to be 12.5 µg/mL (≈ 46.9 µM). In test [14], this compound returned an MCC of 100 µg/mL.

Consider `Nc1ccn(C[C@@H](CO)OCP(=O)(O)O)c(=O)n1.O.O` [CIDOFOVIR], for which the EC50 in test [1], in test [15], in [3] and in test [16] was 0.13 µg/mL each time. For the same compound, the CC50 in test [6] and in test [6] (setting [17]) was 21.3 µg/mL throughout. In test [14], this compound returned an MCC of over 400 µg/mL.

With `CC(C)C1NC(=O)N(C2CCCC2)C1=O` (stereo not given), the EC50 in [1] was over 100 µg/mL; in [3], over 100 µg/mL; in test [11] it was over 90 µg/mL; in test [12], over 84 µg/mL. In addition, the IC50 in test [2] is over 200 µM; in test [4], over 100 µM; in [5], over 100 µM; in test [7], over 100 µM; in test [8], over 200 µM; in test [9], over 100 µM. In addition, the IC50 in test [10] was over 100 µM; in test [13] it was 98 µM. The CC50 in test [6] (setting [17]) was over 50 µg/mL. In test [14], this compound displayed an MCC of over 100 µg/mL.

With `O=C(NC(c1ccccc1)c1ccccc1)C(NC(=O)n1nnc2ccccc21)c1ccccc1` (stereo not given), the EC50 was over 16 µg/mL in test [1], over 16 µg/mL in test [3], over 3.2 µg/mL in [11] and over 3.2 µg/mL in test [12]. The IC50 in test [2] is 114 µM; in test [4] it was 51.7 µM; in [5], 33.3 µM; in test [7], 100 µM; in test [8], 89 µM; in [9] it was 34.2 µM. In addition, the IC50 was determined as 42.5 µM in [10] and 59.1 µM in test [13]. Also, the CC50 in test [6] (setting [17]) came to 38.3 µg/mL (≈ 83 µM). This compound also displayed an MCC in test [14] of 80 µg/mL.

With `CC(C)C(NC(=O)n1nnc2ccccc21)C(=O)NC1CCCCC1` (stereo not given), the EC50 in test [1] is over 16 µg/mL; in test [3], over 80 µg/mL; in test [11], over 3.2 µg/mL; in test [12], over 3.2 µg/mL. Further, the IC50 was 108 µM in [2]; over 100 µM in test [4]; 96.4 µM in test [5]; at least 100 µM in test [7]; 97 µM in [8]; 79.3 µM in [9]. The IC50 was over 100 µM in test [10] and 60 µM in [13]. Further, in test [6] (setting [17]), the CC50 came out at 90 µg/mL (≈ 262 µM). The same compound showed an MCC in test [14] of at least 80 µg/mL.

As for `O=C(C(Cc1ccccc1)NC(=O)n1nnc2ccccc21)N1CCCC1` (stereo not given), the EC50 is over 200 µg/mL in [1], over 200 µg/mL in [3], 106 µg/mL (≈ 292 µM) in [11] and 117 µg/mL (≈ 322 µM) in [12]. The IC50 in test [2] is 133 µM; in [4] it was over 100 µM; in test [5] it was over 100 µM; in [7] it was over 100 µM; in [8], 123 µM; in test [9], at least 100 µM. Besides, the figures for the IC50 in [10] and in test [13] were over 100 µM and at least 100 µM, respectively. Also, in test [6] (setting [17]), the CC50 came out at 148 µg/mL (≈ 406 µM). The same compound gave an MCC in test [14] of over 200 µg/mL.

As to `Nc1nc2c(ncn2COC(CO)CO)c(=O)[nH]1` [GANCICLOVIR], the EC50 in test [1] worked out at 0.34 µg/mL (≈ 1.33 µM); in test [15], 0.24 µg/mL (≈ 0.94 µM); in [3] it was 0.24 µg/mL (≈ 0.94 µM); in test [16] it was 0.34 µg/mL (≈ 1.33 µM). In [14], the MCC was over 400 µg/mL.
